Results of several laboratories.
Lines come from different studies, so protocols differ.

| Structure (SMILES) | technique | matrix | time | pH | temperature | setting | solubility |
| --- | --- | --- | --- | --- | --- | --- | --- |
| COc1ccc(Oc2ccc3c(=O)c4c(F)cc(Cl)cc4[nH]c3c2)cc1 | absorbance | aqueous buffer | 90 min | pH 7.4 | – | – | < 3.12 µM |
| OCc1ccc(-c2nn(Cc3ccccc3)c3ccncc23)o1 | – | aqueous buffer | 6 h | pH 7.4 | – | – | > 45 µg/mL |
| C[C@H]1CN(c2cccc(-c3ccc4ncnc(Nc5ncco5)c4c3)c2)CCO1 | – | aqueous buffer | – | pH 7.4 | 25 °C | – | 6 µM |
| OCc1ccc(-c2nn(Cc3ccccc3)c3cnccc23)o1 | – | aqueous buffer | 6 h | pH 7.4 | – | – | > 45 µg/mL |
| CC(C)(C(=O)O)[C@@H](NC(=O)Cc1cccc(I)c1)c1ccc2oc(=O)[nH]c2c1 | – | aqueous buffer | – | pH 6.8 | – | – | > 700 µM |
| NCc1ccc(-c2nn(Cc3ccccc3)c3ccccc23)o1 | – | aqueous buffer | 6 h | pH 7.4 | – | – | > 45 µg/mL |
| COc1cc(NC(=O)Cn2cc(Cl)c3ccc(-c4cnn(C)c4)cc32)cc(OC)c1OC | – | PBS | – | pH 7.4 | – | – | < 2.7 µM |
| CC[C@H]1OC(=O)[C@H](C)[C@@H](O[C@H]2C[C@@](C)(OC)[C@@H](O)[C@H](C)O2)[C@H](C)[C@@H](O[C@@H]2O[C@H](C)C[C@H](N(C)C)[C@H]2O)[C@](C)(O)C[C@@H](C)C(=O)[C@H](C)[C@@H](O)[C@]1(C)O | – | aqueous buffer | 18 h | pH 7.4 | – | – | 664 µM |
| OCc1ccc(-c2nn(Cc3cccnc3)c3cccnc23)o1 | – | aqueous buffer | 6 h | pH 7.4 | – | – | > 30 µg/mL |
| Cc1ccc(Nc2ncnc3ccc(-c4cccc(N5CCOCC5)c4)cc23)cc1 | – | aqueous buffer | – | pH 7.4 | 25 °C | – | 0.9 µM |
| O=C(O)c1cc(-c2ccc(-n3ccnn3)cc2)cc(-n2cc(-c3ccc(C(F)(F)F)cc3)nn2)c1 | – | aqueous buffer | – | pH 4 | – | – | 0.74 µg/mL |
| O=c1c2c([nH]c3cc(Oc4ccc(OC(F)(F)F)cc4)ccc13)CCCC2 | absorbance | aqueous buffer | 90 min | pH 7.4 | – | – | 18.5 µM |
| CC(=O)O[C@@H]1CC[C@@]2(C)[C@@H](CC[C@]3(C)[C@@H]2C(=O)C=C2[C@@H]4[C@@H](C)[C@H](C)CC[C@]4(C)CC[C@]23C)[C@@]1(C)C(=O)O | – | PBS | – | pH 7.4 | – | – | 6.45 µg/mL |
| Cc1cc(/C=C/C#N)cc(C)c1Nc1ccnc(Nc2ccc(C#N)cc2)n1 | – | water | 24 h | – | 37 °C | – | 0.2 µg/mL |
| COc1ccccc1Cn1nc(-c2ccc(CO)o2)c2ccccc21 | – | aqueous buffer | 6 h | pH 7.4 | – | – | 1 µg/mL |
| CN(c1ncco1)c1ncnc2ccc(-c3cccc(N4CCOCC4)c3)cc12 | – | aqueous buffer | – | pH 7.4 | 25 °C | – | 802 µM |
| CNS(=O)(=O)c1ccc(Nc2ncc(C(F)(F)F)c([C@H]3CC[C@](C)(O)CC3)n2)c(C)c1 | – | FaSSIF | 2 h | – | – | – | 14 µM |
| CCCN(CCC)CCNc1ccc2c(=O)c3c([nH]c2c1)CCCC3 | absorbance | aqueous buffer | 90 min | pH 7.4 | – | – | > 500 µM |
| CNS(=O)(=O)c1ccc(Nc2ncc3cc(Cl)c(=O)n(C4CCCC4)c3n2)c(C)c1 | – | PBS | 2 h | pH 7.4 | – | – | 0.3 µM |
| O=C([O-])CN1CCNCCN(CC(=O)[O-])CCNCC1.[Mn+2] | – | water | – | – | – | – | 470000 µg/mL |
| CCCCN(CCCC)CCCOc1ccc2c(=O)c3c([nH]c2c1)CCCC3 | absorbance | aqueous buffer | 90 min | pH 7.4 | – | – | > 500 µM |
| CCOc1ccc(Nc2c3c(nc4ccccc24)CCC3)cc1 | – | simulated gastric fluid | 30 min | pH 2 | – | acidic | > 100 µg/mL |
| CC(C)N(c1ccc(C#N)cc1)c1ccc(NC(=O)CN(C)c2ccccc2N2CCCC2=O)cn1 | – | PBS | – | pH 7.4 | – | – | 40 µM |

| Structure (SMILES) | technique | matrix | time | pH | temperature | setting | solubility |
| --- | --- | --- | --- | --- | --- | --- | --- |
| Clc1ccc(Nc2ncnc3ccc(-c4cccc(N5CCOCC5)c4)cc23)cc1Cl | – | aqueous buffer | – | pH 7.4 | 25 °C | – | 4 µM |
| OCc1ccc(-c2nn(Cc3ccncc3)c3cccnc23)o1 | – | aqueous buffer | 6 h | pH 7.4 | – | – | > 30 µg/mL |
| C[C@@H]1COCCN1c1cccc(-c2ccc3ncnc(Nc4ncco4)c3c2)c1 | – | aqueous buffer | – | pH 7.4 | 25 °C | – | 23 µM |
| O=C(CCCCCCC(=O)Nc1ccccc1)NO | – | water | – | – | – | – | 720 µg/mL |
| NCc1ccc(-c2nn(Cc3ccccn3)c3cccnc23)o1 | – | aqueous buffer | 6 h | pH 7.4 | – | – | > 30 µg/mL |
| Cc1ccccc1CN1C(=O)C2=C(CCN(Cc3ccccc3)C2)N2CCN=C12 | shake flask | aqueous buffer | – | pH 1 | – | – | 62200 µg/mL |
| Cc1ccc(Oc2ccc(NC(=O)COc3ccccc3N3CCCC3=O)cc2)cc1 | – | PBS | – | pH 7.4 | – | – | 4.2 µM |
| Cc1nsc(-c2nnc3n2CCN(C(=O)c2ccc(F)cc2)[C@@H]3C)n1 | – | aqueous buffer | – | pH 7.4 | – | – | 350 µg/mL |
| CCOC(=O)C1=C(CN2CCC[C@@H]2C(=O)Nc2ccc(B(O)O)cc2)NC(c2nccs2)=N[C@H]1c1ccc(F)cc1Br | HPLC | aqueous buffer | – | pH 2 | – | – | 257 µg/mL |
| O=[N+]([O-])c1ccc(Nc2ncnc3ccc(-c4cccc(N5CCOCC5)c4)cc23)cc1C(F)(F)F | – | aqueous buffer | – | pH 7.4 | 25 °C | – | < 0.4 µM |
| Cc1ccc(C(C)(C)c2ccc(NC(=O)CN(C)c3ccccc3N3CCCC3=O)cc2)cc1 | – | PBS | – | pH 7.4 | – | – | 2.5 µM |
| CCOC(=O)C1=C(CN2CCOCC2)NC(c2nccs2)=NC1c1ccc(F)cc1Br (stereo not drawn) | HPLC | aqueous buffer | – | pH 7.4 | – | – | < 1 µg/mL |
| Cc1ccc(Oc2ccc(NC(=O)CNc3ccccc3-n3cncn3)cc2)cc1 | – | PBS | – | pH 7.4 | – | – | 15 µM |
| CN1CCC(Nc2ncnc3ccc(-c4cccc(N5CCOCC5)c4)cc23)CC1 | – | aqueous buffer | – | pH 7.4 | 25 °C | – | 928 µM |
| Cc1c(Cl)cccc1-c1ccc2c(c1)N(Cc1noc(C3CCC3)n1)C(=O)CO2 | – | PBS | 8 h | pH 7.4 | – | – | 100 µM |
| CN1CCN(c2cccc(-c3ccc4ncnc(Nc5ncco5)c4c3)c2)CC1 | – | aqueous buffer | – | pH 7.4 | 25 °C | – | 520 µM |
| CNS(=O)(=O)c1ccc(Nc2ncc(C(F)(F)F)c(N3CCC(C)(O)CC3)n2)c(C)c1 | – | PBS | 2 h | pH 7.4 | – | – | 2.7 µM |
| O=c1c2ccc(Oc3ccc(OC(F)(F)F)cc3)cc2[nH]c2ccc(Cl)c(F)c12 | absorbance | aqueous buffer | 90 min | pH 7.4 | – | – | < 3.12 µM |
| Nc1nc2c(ncn2COCCO)c(=O)[nH]1 | shake flask | water | 24 h | – | – | – | 1770 µg/mL |
| O=C(Nc1ccc(OC(F)(F)F)cc1)N[C@H]1CC[C@H](Oc2ccc(C(=O)O)cc2)CC1 | – | simulated gastric fluid | 30 min | pH 1 | 37 °C | acidic | 0.0005 µg/mL |
| CCN(c1ccc(C)cc1)c1ccc(NC(=O)CN(C)c2ccccc2N2CCCC2=O)cn1 | – | PBS | – | pH 7.4 | – | – | 3.4 µM |
| Cc1ccc(Nc2cnnc3ccc(-c4ccc(N5CCCN(C)CC5)cc4)cc23)cn1 | – | aqueous buffer | – | pH 7.4 | 25 °C | – | 82 µM |
